# Measured values published in publication PMC3082038 (Cancer Chemotherapy and Pharmacology, 2010).
# Columns and labels:
# [1] = tested on: patients with advanced solid tumors; settings: b.i.d., between-meal conditions; cited from earlier work
# PAI-1 = experiment: Angiogenesis-related factor: PAI-1; assay type: in vivo, human
# Procedure, shortened: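 Plasma and urine were collected from patients before treatment and after day 8 and day 28 of oral test compound dosing, and analysed at a central commercial laboratory. ELISA kits were used for human VEGF (plasma and urine), ELAM-1, VCAM-1 and soluble t-PA. Soluble PAI-1 was measured by latex photometric immunoassay. Values are reported as median (range) per time point.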
# [2] = tested on: Japanese patients with solid tumors; experiment: Phase I safety: drug-related adverse events, DLT, MTD, recommended dose; assay type: in vivo, human
# Procedure, shortened: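 Dose escalation used three-patient cohorts, alternating b.i.d. and t.i.d., starting at 200 mg/m2 b.i.d. Oral dosing was by body surface area for 28 days continuously. b.i.d. doses were taken within 1 h after meals, about 12 h apart; t.i.d. doses about 6 or 12 h apart. Patients were assessed at least weekly and graded by NCI-CTC v2.0. DLT: grade ≥3 non-haematological or grade ≥4 haematological drug-related event. MTD: DLT in 2/3 or 3/6 patients.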
# [3] = b.i.d. 200 mg/m^2 × 2, n = 3, G1
# [4] = b.i.d. 200 mg/m^2 × 2, n = 3, G2
# [5] = b.i.d. 400 mg/m^2 × 2, n = 6, G1
# [6] = b.i.d. 400 mg/m^2 × 2, n = 6, G2
# [7] = b.i.d. 400 mg/m^2 × 2, n = 6, G3
compound,measurement,setting,value
"Cc1[nH]c(/C=C2\C(=O)Nc3ccccc32)c(C)c1CCC(=O)O [TSU-68, (Z)-5-[(1,2-dihydro-2-oxo-3H-indol-3-ylidene)methyl]-2,4-dimethyl-1H-pyrrole-3-propanoic acid]",Recommended dosage,[1],≤ 800 mg/m^2
same,Change of PAI-1 at day 28 compared to baseline,"PAI-1; PD patients (13 pts.), Wilcoxon signed rank-sum test",significantly increasing
same,"PAI-1, median","PAI-1; day 8, 23 patients",28 ng/mL
same,"PAI-1, range","PAI-1; day 8, 23 patients",11 to 92 ng/mL
same,"PAI-1, median","PAI-1; day 28, 22 patients",31 ng/mL
same,"PAI-1, range","PAI-1; day 28, 22 patients",11 to 120 ng/mL
same,Patients experiencing DLTs,"[2]; 400 mg/m^2 b.i.d. dose level, three plus three patients, grade 3 dyspnea, hypoxemia, pleural effusion and anorexia, and unacceptable grade 2 anorexia",2 patients
same,Dose-limiting toxicity (DLT),[2]; 500 mg/m^2 b.i.d. dose level,not found
same,Toxicity ≥ G3-4,"[2]; Pt 4, SCLC, b.i.d. 400 mg/m^2 (1,200 mg/day)",G3 (DLT)
same,Toxicity ≥ G3-4,"[2]; Pt 5, NSCLC, b.i.d. 400 mg/m^2 (1,200 mg/day)",– (DLT)
same,Toxicity ≥ G3-4,"[2]; Pt 19, NSCLC, t.i.d. 400 mg/m^2 (2,400 mg/day)",G4 (DLT)
same,"Abdominal pain upper, Total no. (%)","[2]; all dose levels, n = 24",5 (20.8) no. (%)
same,"Abdominal pain, Total no. (%)","[2]; all dose levels, n = 24",11 (45.8) no. (%)
same,"Alkaline phosphatase increased, Total no. (%)","[2]; all dose levels, n = 24",13 (54.2) no. (%)
same,"Anorexia, Total no. (%)","[2]; all dose levels, n = 24",12 (50.0) no. (%)
same,"Back pain, Total no. (%)","[2]; all dose levels, n = 24",5 (20.8) no. (%)
same,"Blood albumin decreased, Total no. (%)","[2]; all dose levels, n = 24",20 (83.3) no. (%)
same,"Diarrhea, Total no. (%)","[2]; all dose levels, n = 24",17 (70.8) no. (%)
same,"Discoloration urine/stool, Total no. (%)","[2]; all dose levels, n = 24",24 (100) no. (%)
same,"Dyspnea, Total no. (%)","[2]; all dose levels, n = 24",1 (4.2) no. (%)
same,"Face edema, Total no. (%)","[2]; all dose levels, n = 24",6 (25.0) no. (%)
same,"Headache, Total no. (%)","[2]; all dose levels, n = 24",7 (29.2) no. (%)
same,"Hypoxia, Total no. (%)","[2]; all dose levels, n = 24",1 (4.2) no. (%)
same,"Malaise, Total no. (%)","[2]; all dose levels, n = 24",18 (75.0) no. (%)
same,"Nauseous, Total no. (%)","[2]; all dose levels, n = 24",9 (37.5) no. (%)
same,"Pericardial effusion, Total no. (%)","[2]; all dose levels, n = 24",1 (4.2) no. (%)
same,"Pleural effusion, Total no. (%)","[2]; all dose levels, n = 24",5 (20.8) no. (%)
same,"Vomiting, Total no. (%)","[2]; all dose levels, n = 24",8 (33.3) no. (%)
same,"γ-glutamyltransferase increased, Total no. (%)","[2]; all dose levels, n = 24",6 (25.0) no. (%)
same,"No. maximum grade (patients, drug-related adverse events)",[2]; [3],0
same,Number of patients with drug-related Alkaline phosphatase increased,[2]; [3],1
same,Number of patients with drug-related Anorexia,[2]; [3],2
same,Number of patients with drug-related Blood albumin decreased,[2]; [3],1
same,Number of patients with drug-related Diarrhea,[2]; [3],1
same,Number of patients with drug-related Discoloration urine/stool,[2]; [3],3
same,Number of patients with drug-related Malaise,[2]; [3],1
same,Number of patients with drug-related Serum total protein decreased,[2]; [3],1
same,"No. maximum grade (patients, drug-related adverse events)",[2]; [4],3
same,Number of patients with drug-related Abdominal pain,[2]; [4],2
same,Number of patients with drug-related Blood albumin decreased,[2]; [4],1
same,Number of patients with drug-related Diarrhea,[2]; [4],1
same,Number of patients with drug-related Malaise,[2]; [4],1
same,Number of patients with drug-related Nauseous,[2]; [4],1
same,Number of patients with drug-related Vomiting,[2]; [4],1
same,"No. maximum grade (patients, drug-related adverse events)","[2]; b.i.d. 200 mg/m^2 × 2, n = 3, G3",0
same,"No. maximum grade (patients, drug-related adverse events)","[2]; b.i.d. 200 mg/m^2 × 2, n = 3, G4",0
same,"No. maximum grade (patients, drug-related adverse events)",[2]; [5],0
same,Number of patients with drug-related Abdominal pain,[2]; [5],1
same,Number of patients with drug-related Abdominal pain upper,[2]; [5],1
same,Number of patients with drug-related Alkaline phosphatase increased,[2]; [5],6
same,Number of patients with drug-related Anorexia,[2]; [5],2
same,Number of patients with drug-related Back pain,[2]; [5],1
same,Number of patients with drug-related Blood albumin decreased,[2]; [5],2
same,Number of patients with drug-related Diarrhea,[2]; [5],5
same,Number of patients with drug-related Discoloration urine/stool,[2]; [5],6
same,Number of patients with drug-related Headache,[2]; [5],1
same,Number of patients with drug-related Malaise,[2]; [5],4
same,Number of patients with drug-related Nauseous,[2]; [5],2
same,Number of patients with drug-related Pleural effusion,[2]; [5],1
same,Number of patients with drug-related Vomiting,[2]; [5],2
same,Number of patients with drug-related γ-glutamyltransferase increased,[2]; [5],1
same,"No. maximum grade (patients, drug-related adverse events)",[2]; [6],5
same,Number of patients with drug-related Abdominal pain,[2]; [6],2
same,Number of patients with drug-related Anorexia,[2]; [6],1
same,Number of patients with drug-related Back pain,[2]; [6],1
same,Number of patients with drug-related Blood albumin decreased,[2]; [6],2
same,Number of patients with drug-related Headache,[2]; [6],2
same,Number of patients with drug-related Nauseous,[2]; [6],1
same,Number of patients with drug-related Serum total protein decreased,[2]; [6],1
same,Number of patients with drug-related γ-glutamyltransferase increased,[2]; [6],2
same,"No. maximum grade (patients, drug-related adverse events)",[2]; [7],1
same,Number of patients with drug-related Anorexia,[2]; [7],1
same,Number of patients with drug-related Dyspnea,[2]; [7],1
